Source: publication PMC2805920 (Biochemical Journal, 2009)

Assays:
130nt-RNA = assay: EMSA, binding to 32P-labelled 130nt-RNA; parameters: species or system Trypanosoma cruzi; details: peptide 9 to 30 μM
Outline: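 The probe was a T7 transcript radiolabelled with [α-32P]UTP, gel-purified and desalted on Sephadex G-50. Probe (0.72 nM) was incubated with increasing peptide for 30 min at 37 °C. Peptide stocks were 500 μM in PBS with 30 μM ZnCl2. Gels were dried and phosphorimaged. Kd is the peptide concentration giving 50 % RNA bound, from a Hill-equation fit.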

135nt-ssDNA = assay: EMSA, binding to 32P-labelled 135nt-ssDNA; parameters: species or system Trypanosoma cruzi
29/mm29c DNA duplex = assay: DNA-melting assay on mismatched duplex; format: biochemical; details: 1 μM peptide, 32P-29mer/mm29c duplex
Outline: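 A 32P-29mer and its complementary strand carrying four internal mismatches (mm29c) were annealed in water: 5 min at 95 °C, NaCl added to 50 mM, then slowly cooled to 22 °C. It was incubated 5 min at 25–55 °C, sampled every 5 °C into ice-cold tRNA/SDS/Ficoll stop mix, run on native 15 % PAGE and phosphorimaged.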

stable duplexes = details: read-out: Conc50, concentration required to reach the formation of 50% of stable duplexes as a measure of NAC activity; NO = no observed activity; cited from earlier work
135bp-dsDNA = assay: EMSA, binding to 32P-labelled 135bp-dsDNA; parameters: species or system Trypanosoma cruzi; details: peptide 0.9-30 μM

| RNA-binding affinity (in words) (130nt-RNA) | ssDNA-binding affinity (in words) (135nt-ssDNA) | dsDNA-binding affinity (in words) (135bp-dsDNA) | Substance | effect on the Tm of the mismatched DNA duplex (in words) (29/mm29c DNA duplex) | EC50 (stable duplexes) [µM] |
| --- | --- | --- | --- | --- | --- |
| complete loss of affinity | very low affinity | no affinity | LT……CPHCDSTLTGFSGLVSHCRSFHP [compound 5032] | does not have any influence on the Tm | > 30 |
| eliminated |  | complete loss of binding affinity | TVPPSAREEDVSPV…TLTRRRKEKC [compound 5030] | does not have any influence on the Tm | > 30 |
